Results taken from ChEMBL document CHEMBL1777802, “Synthesis, DNA binding, fluorescence measurements and antiparasitic activity of DAPI related diamidines” (Bioorg Med Chem, 2010).

Tests used:
[1] = system: Poly(dA-dT)oligonucleotide
L6 = test: Cytotoxicity against rat L6 cells; type: cell-based
Procedure, shortened: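 Cultured L6 rat myoblast cells were used for the cytotoxicity measurement, giving an IC50.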

[2] = system: Trypanosoma brucei rhodesiense; test: Antiparasitic activity against Trypanosoma brucei rhodesiense STIB900
Plasmodium falciparum = test: Antiparasitic activity against Plasmodium falciparum K1
[3] = Selectivity index, ratio of IC50 for rat L6 cells to IC50 for Trypanosoma brucei rhodesiense STIB900; type: toxicity, cell-based; conditions: read-out: Ratio IC50
Procedure, shortened: (§1)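 Selectivity index is IC50 on cultured L6 rat myoblasts divided by IC50 on the parasite (P. falciparum K1 or T. b. rhodesiense STIB900).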

[4] = Selectivity index, ratio of IC50 for rat L6 cells to IC50 for Plasmodium falciparum K1; type: toxicity, cell-based; conditions: read-out: Ratio IC50
Procedure, shortened: as §1

[5] = system: Trypanosoma brucei rhodesiense; test: Ratio of DAPI IC50 to compound IC50 for Trypanosoma brucei rhodesiense STIB900

| Compound | ΔTm [1] [°C] | IC50 (L6) [nM] | IC50 [2] [nM] | IC50 (Plasmodium falciparum) [nM] | selectivity ratio [3] | selectivity ratio [4] | Ratio IC50 [5] |
| --- | --- | --- | --- | --- | --- | --- | --- |
| N=C(N)c1ccc2cc(C#Cc3ccc(C(=N)N)nc3)[nH]c2c1 | 19.1 | 1600 | 3 | 3.1 | 533 | 516 | – |
| N=C(N)c1ccc2cc(-c3ccc(-c4ccccc4)cc3)[nH]c2c1 | 16 | 8400 | 8720 | 858 | 0.96 | 9.8 | – |
| Cl.Cl.N=C(N)c1ccc(-c2ccc(-c3cc4ccc(C(=N)N)cc4[nH]3)cc2)cc1 | > 27 | – | – | – | 5250 | 3180 | 9 |
| N=C(N)c1ccc(-c2ccc(-c3nc4ccc(C(=N)N)cc4[nH]3)cc2)cc1 | > 27 | – | – | – | 2210 | 34000 | – |
| Cl.Cl.N=C(N)c1ccc(C#Cc2cc3ccc(C(=N)N)cc3[nH]2)cc1 | 19 | 8700 | 6 | 3.8 | 1450 | 2290 | 3 |
| Cl.Cl.N=C(N)c1ccc(-c2ccc(-c3cc4cc(C(=N)N)ccc4[nH]3)cc2)cc1 | 20.9 | 38900 | 4 | 0.7 | 9720 | 55600 | 4.5 |
| N=C(N)c1ccc(C#Cc2cc3ccc(C(=N)N)cc3[nH]2)nc1 | 12.2 | 13000 | 215 | 14.1 | 60 | 933 | – |
| N=C(N)c1ccc(-c2cc3ccc(C(=N)N)cc3[nH]2)cc1 [DAPI] | > 27 | – | – | – | 51 | – | – |
| Cl.Cl.N=C(N)c1ccc2cc(C#Cc3ccc(C(=N)N)c(F)c3)[nH]c2c1 | 16 | 4500 | 9 | 5.9 | 500 | 763 | 2 |
| N=C(N)c1ccc(-c2ccc(-c3ccc(C(=N)N)cc3)o2)cc1 [FURAMIDINE] | – | 6700 | – | – | – | – | – |
